Measured values: ChEMBL document CHEMBL5149993, “Rational Design of Photochromic Analogues of Tricyclic Drugs” (J Med Chem, 2021)
Active and inactive are the calls of the source. No cut-off for these calls is given here.

Legend:
[1] = Displacement of [3H]-QNB from Wistar rat brain membrane mAChR assessed as inhibition constant incubated for 30 mins by radioligand competitive binding assay; format: cell membranes
Procedure, shortened: (§1)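 Female Wistar rat cortex membranes (30 μg protein) in tris-HCl with 6 mM MgCl₂, 200 pM [³H]QNB (Kd 40 pM), ligands from 1 or 10 nM to 300 μM; 30 min at 37 °C equilibrium. Filtration through GF/C filters, scintillation counting. Nonspecific binding defined with 2 μM atropine. One-site competitive fits gave IC50 and Ki; n = 4 per isomer, n = 2 for reference.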

[2] = target: T1, Muscarinic acetylcholine receptor M1 (Homo sapiens) (UniProt P11229); assay: Antagonist activity at human M1 mAChR receptor expressed in HEK cells assessed as reduction in total cell response at 100 uM by real-time calcium imaging method relative to control; format: functional, cell-based; design: scale not given: the % may be the effect or the level left
T1 sequence (whole entry): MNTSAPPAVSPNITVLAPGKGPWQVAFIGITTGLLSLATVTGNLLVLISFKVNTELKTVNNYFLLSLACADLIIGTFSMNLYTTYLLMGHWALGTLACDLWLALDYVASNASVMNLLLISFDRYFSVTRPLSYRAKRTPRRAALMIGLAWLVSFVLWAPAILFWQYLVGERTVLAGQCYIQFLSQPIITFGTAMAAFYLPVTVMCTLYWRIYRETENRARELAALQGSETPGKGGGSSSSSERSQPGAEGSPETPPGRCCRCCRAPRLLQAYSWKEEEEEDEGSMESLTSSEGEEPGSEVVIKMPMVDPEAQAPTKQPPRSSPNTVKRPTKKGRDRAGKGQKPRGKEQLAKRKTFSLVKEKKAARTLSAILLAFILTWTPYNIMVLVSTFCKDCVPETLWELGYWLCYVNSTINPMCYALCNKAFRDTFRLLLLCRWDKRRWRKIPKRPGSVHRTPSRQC
Procedure, shortened: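 tsA201 cells transiently transfected with human M1 (± R-GECO1), used 48–72 h post-transfection. OGB-1 AM loading at 10 μM final, 30 min, 37 °C; HEPES bath pH 7.4 with 2 mM CaCl₂. Test at 100 μM against 0.5 μM ACh; cis formed by 2 min 365 nm pre-illumination or continuous 460 nm light. Responses normalized to 0.5 μM ACh maximum; Wilcoxon signed rank test.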

[3] = Displacement of [3H]-QNB from Wistar rat brain membrane mAChR incubated for 30 mins by radioligand competitive binding assay; format: cell membranes; procedure, shortened: as §1
[4] = Thermal stability of the compound assessed as half life; format: physicochemical
[5] = tested on: Cardiac atrium; assay: Anticholinergic activity in isolated CD1 mouse CCh-induced bradycardia atrium assessed as recovery of CCh-indued contraction frequency at 100 uM; format: functional, tissue-based
Procedure, shortened: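 Right atria from CD1 male mice, 10–12 weeks, in carbogenated Krebs, pH 7.4, under 0.2 g tension. Isometric recording of spontaneous contractions after 5–10 min equilibration. Bradycardia induced with CCh 10⁻⁶ M; test compound then added and beats/min measured.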

[6] = target: Muscarinic acetylcholine receptor M2 (human) (UniProt P08172); assay: Displacement of [3H]AF-DX384 from human recombinant M2 receptor expressed in CHO cells by topcount scintillation counter method
[7] = target: T2, Muscarinic acetylcholine receptor M1 (Homo sapiens, UniProt P11229); assay: Displacement of [3H]-pirenzepine from human recombinant M1 receptor expressed in CHO cells incubated for 60 mins by topcount scintillation counter method; format: cell-based
T2 sequence (P11229 whole entry): T1 sequence (whole entry)
Procedure, shortened: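 Membranes from CHO cells with human M1 (45 μg protein), 2 nM [³H]pirenzepine (Kd 13 nM), 60 min at 22 °C. Nonspecific binding with 1 μM atropine. GF/B filtration, scintillation counting. Tested at 1, 10 and 100 μM after 30 min 365 nm irradiation of DMSO stock; % inhibition, duplicate.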

| SMILES | Ki [1] [µM] | Activity [2] [%] | IC50 [3] [µM] | half-life [4] [h] | Activity ([2]; filed as antagonist) [%] | Activity [5] | IC50 [6] [µM] | IC50 [7] [µM] |
| --- | --- | --- | --- | --- | --- | --- | --- | --- |
| CN1CCN(CC(=O)Nc2ccccc2/N=N\c2ccc(N(C)C)cc2)CC1 | 5.3 | 14 | 32 | – | – | – | – | – |
| CN1CCN(CC(=O)Nc2ccccc2/N=N\c2cccnc2)CC1.Cl.Cl | 7 | – | 42 | 1.18 | – | – | – | – |
| CN1CCN(CC(=O)Nc2ccccc2/N=N/c2ccccc2)CC1.Cl.Cl | 1.7 | – | 9.9 | 3.03 | 64 | – | – | – |
| CN1CCN(CC(=O)Nc2ccccc2/N=N/c2ccc(N(C)C)cc2)CC1 | 5.3 | – | 33 | – | – | – | – | – |
| CN1CCN(CC(=O)N2c3ccccc3C(=O)Nc3cccnc32)CC1 | – | – | – | – | – | Active | – | – |
| CN1CCN(CC(=O)Nc2ccccc2/N=N/c2cccnc2)CC1.Cl.Cl | 6.4 | – | 38 | 1.18 | – | – | – | – |
| CN1CCN(CC(=O)Nc2ccccc2/N=N\c2ccccc2)CC1.Cl.Cl | 1.5 | – | 9.2 | 3.03 | 73 | Active | 28 | 1.9 |
